Structures are written as SMILES.

Drawing on ChEMBL document CHEMBL1152677, “Combretastatin-like chalcones as inhibitors of microtubule polymerisation. Part 2: Structure-based discovery of alpha-aryl chalcones” (Bioorg Med Chem, 2009), this text covers IC50 and Activity for 24 molecules.

Test [1] is described as follows: Inhibition of tubulin assembly by spectrophotometry. The method, boiled down: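 Tubulin (10–15 μM stock) in 0.1 M Mes, 1 mM EGTA, 0.5 mM MgCl2, pH 6.6, with GTP, compound in DMSO, assembled on cold at 0 °C then moved to 37 °C. Absorbance at 350 nm followed for 30 min against drug/GTP buffer blanks; change in optical density relative to untreated control gives IC50 for assembly inhibition.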

The subject of test [2] is K562. Description: Cell cycle arrest in human K562 cells assessed as accumulation at G2/M phase at 10 uL after overnight incubation by propidium iodide staining-based flow cytometry. It is filed as functional. In a few lines:
(§1)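 Fixed in cold 1:1 acetone:ethanol, washed in PBS, RNAse treated (37 °C, 15 min), stained with propidium iodide 50 µg/mL; DNA content read by flow cytometry, argon laser excitation 488 nm; percentage of cells per phase versus untreated control.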
(A flow cytometer gives signals particle by particle.)

In test [3] the test system is K562. Description: Antiproliferative activity against human K562 cells after 5 days by MTT assay. The format is functional, cell-based. Conditions: K562, 120 h. The method, boiled down:
(§2)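 Cells at about 2000 cells/mL (set by doubling time) in RPMI with 10% v/v FCS; compound from DMSO stock, seven twofold serial dilutions plus drug-free control, triplicate wells, 37 °C 5% CO2 for 5 days. MTT (3 mg/mL in PBS) added for 3 h, formazan dissolved in DMSO, OD read at 540 and 690 nm; IC50 derived graphically as percentage of control growth.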
A general note: Tetrazolium dyes change colour on reduction, which living cells bring about.

Test [4] concerns K562. Description: Cytotoxicity against human K562 cells. The format is functional, cell-based. The method, boiled down: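 K562 cells in RPMI with 10% v/v FCS, at about 2000 cells/mL. Drug in DMSO was serially diluted twofold to give seven concentrations, plus a drug-free control. Cells were plated in triplicate and incubated 5 days at 37 °C, 5% CO2. MTT (3 mg/mL stock) was added for 3 h, formazan dissolved in DMSO, and OD read at 540 and 690 nm. IC50 was found graphically as percent of control growth.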

Another test concerns L1210. Description: Antiproliferative activity against mouse L1210 cells after 5 days by MTT assay. The format is functional, cell-based. Conditions: L1210, 120 h. In a few lines: as §2
The test system of test [5] is K562. The experiment in a line: Cell cycle arrest in human K562 cells assessed as accumulation at S phase at 10 uL after overnight incubation by propidium iodide staining-based flow cytometry. It is filed as functional. In a few lines:
as §1

Another test relates to A2780. The experiment in a line: Antiproliferative activity against human A2780 cells after 5 days by MTT assay. The format is functional, cell-based. Conditions: A2780, 120 h. In a few lines:
as §2

A further test relates to P388. Description: Antiproliferative activity against mouse P388 cells after 5 days by MTT assay. The format is functional, cell-based. Conditions: P388, 120 h. In a few lines: as §2
Test [6] deals with K562. The experiment in a line: Cell cycle arrest in human K562 cells assessed as accumulation at G0/G1 phase at 10 uL after overnight incubation by propidium iodide staining-based flow cytometry. The format is functional. In a few lines:
as §1

Another test relates to A549. Description: Antiproliferative activity against human A549 cells after 5 days by MTT assay. The format is functional, cell-based. Conditions: A549, 120 h. The method, boiled down:
as §2

The nature of test [7]: Displacement of [3H]colchicine from tubulin. On the technique in general: Loss of bound radioactivity is the signal in a displacement assay; it reports binding, not function.
Test [8] in a line: Inhibition of tubulin assembly by turbidimetry assay.

One may read the IC50 as the point on the concentration scale where inhibition reaches its midpoint. Read a high IC50 as weaker potency. `COc1ccc(/C=C\c2cc(OC)c(OC)c(OC)c2)cc1O` [COMBRETASTATIN A4]: the IC50 in [1] worked out at 3.7 µM; in the test with K562 [3] it was 0.0032 µM; with K562 [4], 0.0014 µM; with L1210 it was 0.0023 µM; in the test on A2780, 0.0019 µM; in the test on P388, 0.0031 µM. Also, in the test on A549, the IC50 was found to be 0.0078 µM. The Activity in the test with K562 [2] is 62.7%; with K562 [5], 23.3%; in the test on K562 [6], 14%; in [7], 92%.
`COc1cc2c(c(OC)c1OC)-c1ccc(OC)c(=O)cc1[C@@H](NC(C)=O)CC2` [COLCHICINE] displayed an IC50 in test [8] of 2.6 µM.
As to `COc1ccc(/C=C(/C(=O)c2cc(OC)c(OC)c(OC)c2)c2ccccc2O)cc1O[Si](C)(C)C(C)(C)C`, the IC50 in test [1] was over 10 µM; with K562 [3] it was 0.38 µM.
`COc1cc(C(=O)C(=Cc2ccccc2)c2ccc(C)cc2)cc(OC)c1OC` showed an IC50 in the test with K562 [3] of 2.97 µM.
`COc1ccc(C=C(C(=O)c2cc(OC)c(OC)c(OC)c2)c2ccc(OC)cc2)cc1`: in the test with K562 [3], the midpoint of inhibition, the IC50, lay at 0.5 µM.
On to `COc1ccc(C(=Cc2ccc(OC)c(F)c2)C(=O)c2cc(OC)c(OC)c(OC)c2)cc1`, for which the IC50 in [1] amounted to 4.2 µM; with K562 [3], 0.45 µM.
For the molecule `COc1ccc(/C=C(\C)C(=O)c2cc(OC)c(OC)c(OC)c2)cc1O`, the IC50 in test [1] is 3.3 µM; in the test with K562 [3] it was 0.0044 µM; with L1210, 0.011 µM; in the test with A2780, 0.0018 µM; with P388 it was 0.026 µM; in the test on A549, 0.01 µM. The molecule also came in with an IC50 in test [8] of 0.46 µM. Also, the Activity was 56.4% in the test with K562 [2], 32.8% with K562 [5] and 10.7% in the test with K562 [6].
Consider `COc1ccc(C=C(C(=O)c2cc(OC)c(OC)c(OC)c2)c2ccccc2)cc1F`, for which, in the test on K562 [3], 0.79 µM corresponded to half-maximal inhibition (IC50).
With `COc1ccc(C=C(C(=O)c2cc(OC)c(OC)c(OC)c2)c2ccc(C)cc2)cc1O`, the IC50 is 2.6 µM in test [1] and 0.032 µM in the test on K562 [3].
In the case of `COc1ccc(C=C(C(=O)c2cc(OC)c(OC)c(OC)c2)c2ccc(C)cc2)cc1[N+](=O)[O-]`, in the test on K562 [3], half-maximal inhibition (IC50) was put at 2.43 µM.
With `COc1ccc(C=C(C(=O)c2cc(OC)c(OC)c(OC)c2)c2ccc(C)cc2)cc1F`, the values for the IC50 (in test [1]; in the test with K562 [3]) were 4.4 µM and 0.57 µM, respectively.
Consider `COc1ccc(C(=Cc2ccc(OC)c([N+](=O)[O-])c2)C(=O)c2cc(OC)c(OC)c(OC)c2)cc1`, for which the IC50 in the test on K562 [3] was 2.66 µM.
For the molecule `COc1ccc(/C=C(/C(=O)c2cc(OC)c(OC)c(OC)c2)c2ccccc2O)cc1O`, the IC50 in test [1] worked out at 5.5 µM; in the test on K562 [3] it was 0.049 µM; with L1210 it was 0.036 µM; in the test on A2780 it was 0.034 µM; in the test with P388, 0.028 µM; with A549 it was 0.05 µM. For the same molecule, the Activity is reported as 75.4% in the test on K562 [2], 18.1% in the test on K562 [5] and 6.5% with K562 [6].
`COc1ccc(/C=C(/C(=O)c2cc(OC)c(OC)c(OC)c2)c2ccccc2O)cc1F`: the IC50 in test [1] is 7.2 µM; with K562 [3], 0.06 µM; in the test with L1210, 0.06 µM; with A2780 it was 0.04 µM; in the test on P388 it was 0.53 µM; in the test with A549, 0.14 µM. Besides, the Activity in the test with K562 [2] is reported as 45.7%; in the test with K562 [5], 43.6%; with K562 [6] it was 10.6%.
In turn, `COc1ccc(C(=Cc2ccccc2)C(=O)c2cc(OC)c(OC)c(OC)c2)cc1` gave an IC50 with K562 [3] of 4.92 µM.
As to `COc1ccc(/C=C(/C(=O)c2cc(OC)c(OC)c(OC)c2)c2ccccc2O)cc1`, the IC50 in [1] is over 10 µM; in the test with K562 [3], 0.37 µM.
The molecule `COc1ccc(/C=C(/C(=O)c2cc(OC)c(OC)c(OC)c2)c2ccc(OC)cc2)cc1` displayed a half-inhibitory concentration (IC50) in the test on K562 [3] of 0.04 µM.
With `COc1ccc(C=C(C(=O)c2cc(OC)c(OC)c(OC)c2)c2ccccc2)cc1[N+](=O)[O-]`, the IC50 with K562 [3] is over 10 µM.
As to `COc1ccc(/C=C(/C(=O)c2cc(OC)c(OC)c(OC)c2)c2ccc(N(C)C)cc2)cc1`, the IC50 with K562 [3] was 0.15 µM.
`COc1ccc(C=C(C(=O)c2cc(OC)c(OC)c(OC)c2)c2ccc(C)cc2)cc1` registered an IC50 in the test with K562 [3] of 0.76 µM.
`COc1ccc(/C=C(/C(=O)c2cc(OC)c(OC)c(OC)c2)c2ccc(OC)cc2OC)cc1`: in the test with K562 [3], inhibition was half-maximal at 0.09 µM (IC50).
Regarding `COc1ccc(/C=C(/C(=O)c2cc(OC)c(OC)c(OC)c2)c2ccccc2)cc1`, in the test with K562 [3], half-maximal inhibition (IC50) was put at 0.02 µM.
Take `COc1ccc(C(=Cc2ccc(OC)c(O)c2)C(=O)c2cc(OC)c(OC)c(OC)c2)cc1`: the IC50 in test [1] turned out to be 2.1 µM; in the test with K562 [3], 0.012 µM; in the test on L1210, 0.16 µM; with A2780, 0.01 µM; with P388, 0.02 µM; with A549, 0.68 µM. The Activity was found to be 54.6% in the test with K562 [2], 34.6% with K562 [5] and 10.8% in the test on K562 [6].
On to `COc1cc(C(=O)C(=Cc2ccccc2)c2ccccc2)cc(OC)c1OC`, for which the IC50 with K562 [3] came out at 6.3 µM.
